Screens deposited in PubChem by several laboratories.
An excerpt weighted towards active compounds, which were near 5.4% of everything screened.
PostGolgi yeast – growth inhibition of a yeast mutant, post-Golgi transport screen | post-Golgi transport phenotypic cell assay | inhibition, % at 10 µM | hit rate 0.9% among 98,000;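 further: yeast cells grown in 1536-well plates; yeast grown about 18 h at 30C before absorbance read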
tolC growth inh – growth inhibitors of E. coli BW25113 tolC mutant. growth inhibition, % at 10 µM (by protocol). OD615. hit rate 2.2% among 65,000;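 active means growth inhibition at or above a cutoff equal to the mean over every tested compound plus 3 SD, cut at about 60% in these data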;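 further: growth measured after 20 h incubation at 37 °C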
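Test system: tolC-deleted E. coli BW25113 | Medium: LB with kanamycin 50 µg/mL | Compound dosing: Single concentration, 10 µM final per compound | Schedule: 37 °C, 20 h exposure | Measured by: OD at 615 nm | Evaluation: Percent growth inhibition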
Ecoli WT expand – growth inhibitors of E. coli BW25113 wild type. OD600 absorbance. growth inhibition, % at 100 µM. hit rate 0.15% among 98,000;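 active means growth inhibition above about 50% at one test dose, limit read from the data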;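 further: growth measured after 20 h incubation at 37 °C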
HePTP inh – human HePTP phosphatase inhibition; P35236; hit rate 0.64% among 110,000; AID 521; inhibition, % at 20 µM; recombinant HePTP phosphatase activity, OD absorbance; in the data active means inhibition above about 50%;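 further: plate controls were vehicle for no effect and reference inhibitor for full effect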
Target sequence (P35236 whole entry, looked up): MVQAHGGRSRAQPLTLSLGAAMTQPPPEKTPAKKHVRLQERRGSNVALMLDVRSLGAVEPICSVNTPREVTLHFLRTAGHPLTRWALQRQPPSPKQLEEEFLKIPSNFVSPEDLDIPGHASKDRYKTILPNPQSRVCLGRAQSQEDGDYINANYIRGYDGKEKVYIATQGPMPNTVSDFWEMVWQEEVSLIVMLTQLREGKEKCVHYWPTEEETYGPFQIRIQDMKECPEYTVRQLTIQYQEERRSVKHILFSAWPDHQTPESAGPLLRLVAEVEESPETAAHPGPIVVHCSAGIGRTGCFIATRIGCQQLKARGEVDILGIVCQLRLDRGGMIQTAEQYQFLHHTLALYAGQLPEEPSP
PLAP act – human PLAP activation | purified PLAP enzyme, luminescent substrate read-out; hits give high values | hit rate 1.2% among 96,000 | activation fold at 20 µM | P05187; in the data active means activation fold above about 2
PostGolgi ctrl – inhibits growth of the yeast control strain | hit rate 5% among 98,000 | efflux-deficient yeast background strain, growth absorbance A615, 16 h | AID 738 | inhibition, % at 10 µM
The depositor's hits bear a star; . = no result shown. Unless noted, no stated cut-off is given here; in the data, active means inhibition above about 30%; inactive means the rest.

SMILES	PostGolgi yeast	tolC growth inh	Ecoli WT expand	HePTP inh	PLAP act	PostGolgi ctrl
CCOC(=O)c1c(C)nc2cc(C)ccn12	1	0	-2	6	1	5
Cc1ccc(SCC(=O)N(Cc2nc(-c3ccccc3)no2)C(C)C)cc1	-5	74*	-4	-3	1.2	30*
CC(C)NC(=O)c1onc(CSc2ccccc2F)c1C(=O)O	-2	.	-6	.	0.9	39*
C=C1c2ccc(C)cc2NC(=O)N1c1ccc(Cl)cc1	.	.	.	-4	.	.
COC(=O)[C@H](CCSC)NC(=O)Nc1ccc(OC)cc1OC	4	.	-3	.	0.8	9
Cc1nn(Cc2ccc(C(=O)Nc3nc4c(C)cccc4s3)o2)c(C)c1Br	32*	.	-10	.	1.2	35*
O=C1c2ccccc2CC1Sc1nnc(-c2ccccn2)o1 (stereo not given)	-4	10	1	5	2.6*	-1
COc1ccc(Cl)cc1NC(=O)Nc1cccc([N+](=O)[O-])c1C	2	.	-7	.	0.9	42*
Cc1[nH]c2ccccc2c1NC(=O)CN1CCN(c2cccc(C(F)(F)F)c2)CC1	5	75*	6	-4	1.7	28
CC(C)Cc1cc(C(=O)Nc2sc3c(c2C#N)CCC3)no1	-10	.	-4	.	0.8	1
CC(C)(C)C1CCC2(CC1)C(C#N)=C(SCC(=O)NC1CCCCC1)NC(=O)C2C#N (stereo not given)	2	75*	2	0	1.3	24
COc1ccc(CCNc2cc(-c3ccccc3)nc3ncnn23)cc1	9	.	5	.	0.8	4
COc1ccc(-c2c(C)nn(-c3ccccc3)c2N)cc1OC	.	.	.	-1	.	.
COc1ccc(/C=N/NC(=O)c2ccoc2C)cc1COc1ccc(Cl)cc1	11	.	-12	.	1.2	49*
COc1cccc2sc(Nc3nnc(-c4ccc(F)cc4)o3)nc12	3	.	-14	.	2.4*	-1
COc1ccc(Cn2nnc(-c3ccccc3)n2)cc1	.	.	.	-7	.	.
CCOc1ccc(C(=O)NCc2cccnc2)cc1	-1	-9	9	5	1	9
CC1=[N+]([O-])C(C)(C)CC(C)(C)c2ccccc21	5	-23	4	8	0.9	30*
OCc1nc2ccccc2n1CC(O)Cn1ccc2ccccc21 (stereo not given)	-5	-5	2	0	1.9	5
COc1ccccc1C1/C(=C(\O)c2ccc3c(c2)OCCO3)C(=O)C(=O)N1CCCN(C)C (stereo not given)	.	1	.	5	1	.
CCCCN(Cc1ccccc1)S(=O)(=O)c1cc(Br)cc2c1N(C(C)=O)C(C)C2 (stereo not given)	10	.	-15	.	1.7	36*
CCN(CC)c1ccc(-c2nc3cnccc3n2C)cc1	38*	-6	7	3	1.4	0
Cc1cccc(-n2c(N)c(C(=O)NCCN3CCOCC3)c3nc4ccccc4nc32)c1	30*	10	-4	5	1.7	-2
NC1=NC(=O)/C(=C/c2ccc(-c3ccc([N+](=O)[O-])cc3Br)o2)S1	.	.	.	100*	.	.
COCCn1c(SCC(=O)Nc2cc(C)on2)nnc1-c1c[nH]c2ccccc12	-4	-2	6	1	1	4
SMILES	PostGolgi yeast	tolC growth inh	Ecoli WT expand	HePTP inh	PLAP act	PostGolgi ctrl
COc1ccc(Sc2nnc(Cc3ccccc3)c3ccccc23)cc1	-8	.	-7	.	1	16
Cc1ccc(S(=O)(=O)NCCn2c(C)cc3ccccc32)cc1	9	7	-5	4	1.2	5
Cc1ccc(C(=O)Nc2ccccc2CO)cc1[N+](=O)[O-]	.	.	.	4	.	.
c1csc(Cc2nn3c(-c4n[nH]c5c4CCC5)nnc3s2)c1	-2	30	9	9	2.1*	0
O=S(=O)(Nc1cc(Cl)ccc1N1CCCCC1)c1cccs1	-7	62*	-6	10	1.1	25
CCOC(=O)CNC(=O)c1cccc(C)c1	.	.	.	5	.	.
CCC1CCCCN1S(=O)(=O)c1ccc(C(=O)Nc2nnc(-c3ccccc3Cl)o2)cc1 (stereo not given)	3	100*	-2	12	.	24
CC(C)(C)c1ccc(C(=O)OCCNC(=O)c2c(Cl)nc3ccccn23)cc1	-2	.	-8	.	1.6	37*
